SUMO Mot1 rescue – blocks SUMOylation pathway, rescuing yeast Mot1-301 growth | growth rescue, % at 18.8 µM | 320,000 compounds, 1% hits | S. cerevisiae Mot1-301 growth rescue, ATP luminescence, 38.5C; percent above DMSO median, 100 means doubled | AID 2716;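 active means every valid replicate shows activation above 250% relative to neutral control wells; inactive means the rest, any valid replicate at or below 250%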;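 further: OY570 slx delta 5 strain wells were the positive control but not used for scaling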
Cneo AK release – causes C. neoformans cell lysis | 360,000 compounds, 0.2% hits | lysis activity, % at 15 µM | adenylate kinase release luminescence, 4 h; normalised: neutral wells 0, clomiphene wells 100;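 active means mean lysis activity across replicates of at least 80%, whatever share of replicates individually reach that level; inactive means mean lysis activity below 80%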
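Material: C. neoformans cells; Schedule: 4 h static compound exposure, 37 °C, read 1 h post-reagent; Measured by: adenylate kinase release luminescence; Read-out: signal increase indicating cell lysis; Controls: Clomiphene as positive lysis control.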
Ecoli rRNA inh – inhibits bacterial ribosomal RNA function over humanized ribosomes. GFP signal change (wild-type ribosome), % (concentration not given with the values). 350,000 compounds, 1.6% hits. AID 720706. E. coli WT GFP vs humanized-ribosome RFP mutants, fluorescence, 24 h; hits give low values; DMSO median 0, no signal -100;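 active means significant combined selectivity score with lowered wild-type GFP, culture density cut under 30%, mutant RFP and density less affected; inactive means any of these conditions unmet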
Yeast superoxide – yeast age-related superoxide inhibition as caloric restriction mimetic | S. cerevisiae aged cells, superoxide DHE fluorescence; hits give low values | superoxide response (% of plate mean), % at 10 µM | 330,000 compounds, 0.18% hits;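 active means superoxide response under a set limit, about three screen SD below normal, cut at about 65% in these data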;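 further: yeast aged for seven days with compound at 30 °C before DHE staining; 100% = average MFI of all compound-treated wells on the plate with controls excluded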
PglD DTNB – blocks C. jejuni PglD acetyltransferase activity. purified PglD enzyme, DTNB colorimetric CoA detection. inhibition, % at 12.5 µM. 360,000 compounds, 0.098% hits; in the data active means inhibition above about 16%, passing the limit was not always enough
* hit, by the source's call; x = no result given. Sampled rows, rich in hits. Any-hit rate of the full collection: about 2.2%.

SMILES | SUMO Mot1 rescue | Cneo AK release | Ecoli rRNA inh | Yeast superoxide | PglD DTNB
Cc1noc(C)c1NC(=O)Nc1ccc2c(c1)C(=O)N([C@@H](C)CO)C[C@H](C)[C@@H](CN(C)S(=O)(=O)c1c(C)noc1C)OCCCC[C@@H](C)O2 | x | -4 | 1 | x | -3
C[C@@H]1CN([C@H](C)CO)C(=O)c2cccc(NC(=O)c3ccncc3)c2O[C@@H]1CN(C)C(=O)Nc1ccc(F)cc1 | x | 0 | 3 | x | 0
COc1cccc(NC(=S)N2CCC(Cc3ccccc3)CC2)c1 | 14 | 117* | 5 | 78 | 0
C[C@H]1CN([C@@H](C)CO)C(=O)c2cc(NC(=O)c3ccncc3)ccc2O[C@@H]1CN(C)Cc1ccc(-c2ccccc2)cc1 | x | 56 | -9 | x | 0
NS(=O)(=O)c1ccc(NC(=O)Cc2cccs2)cc1 | 2 | 0 | 4 | 94 | 6
O=C(O)C1CCN(Cc2ccccn2)CC1 | -13 | x | 10 | 77 | x
CO[C@@H]1CN(C)C(=O)c2ccc(NC(=O)C3CCCCC3)cc2OC[C@H](C)N(Cc2cccnc2)C[C@@H]1C | x | x | -4 | x | x
Nc1cc2sc(-c3ccc(C(=O)O)cc3)nc2cc1Cl | -74 | 1 | -33* | 113 | 2
O=C(NCc1ccc(F)cc1)c1cccs1 | 318* | 3 | 5 | 108 | 6
C=CCN(c1ccccc1OC)S(=O)(=O)c1cccc(C(=O)OCC(=O)c2c(N)n(C)c(=O)n(C)c2=O)c1 | x | -1 | -19* | x | -1
C[C@H](CO)N1C[C@H](C)[C@@H](CN(C)Cc2ccc3c(c2)OCO3)Oc2ccc(NC(=O)CCCCCC(=O)Nc3ccccc3N)cc2CC1=O | x | -1 | -1 | x | 1
O=C(C[C@@H]1CC[C@H]2[C@@H](COC[C@@H](O)CN2Cc2ccc(Cl)cc2)O1)NCCc1ccccc1 | x | -2 | -13 | x | -1
O=C(CCCN1C(=O)C(c2ccccc2)Oc2cccnc21)Nc1cccc(F)c1 (stereo not given) | 43 | 1 | -27* | 85 | 3
N#Cc1ccccc1CSc1nc2ccc(NC(=O)c3ccccc3C(=O)O)cc2s1 | 143 | x | -23* | 90 | x
COc1ccc(Br)c(C(=O)OCC(=O)N2CCC(Cc3ccccc3)CC2)c1 | x | -1 | -35* | x | -8
O=C(NCC(F)(F)F)[C@@H]1[C@@H](CO)[C@@H]2Cn3c(cccc3=O)[C@H]1N2CC1CCCC1 | x | x | -1 | x | x
CCOc1ccc(NC(=S)N2CCC(C(=O)c3ccc(OC)cc3)CC2)cc1 | x | 3 | -14* | x | -6
O=C(/C=C/Nc1ccccc1O)c1ccco1 | -6 | x | 3 | 93 | x
N#CC1=C2SCC(O)(c3ccccc3)N2C(=O)CC1c1cccs1 (stereo not given) | x | -2 | -37* | 90 | -2
C[C@@H]1CN([C@H](C)CO)C(=O)c2cc(NS(=O)(=O)c3ccccc3)ccc2O[C@@H]1CN(C)S(=O)(=O)c1cn(C)cn1 | x | 5 | 2 | x | 0
